Laboratory results as given in ChEMBL document CHEMBL1240321, “Cyclostreptin binds covalently to microtubule pores and lumenal taxoid binding sites” (Nat Chem Biol, 2007).
Calls of active or inactive are those of the source. No cut-off for these calls is given here.

Experiments:
A549 [1] = assay: Induction of mitotic cell cycle arrest in human A549 cells assessed as accumulation of cells at SubG1 phase at 100 nM after 24 hrs by flow cytometry (Rvb= 25%); type: functional
[2] = Induction of mitotic cell cycle arrest in potoroo PtK2 cells assessed as accumulation of cells at G1/G0 phase at 2 uM after 7 hrs by flow cytometry (Rvb= 60%); type: functional, Potorous tridactylus
[3] = Cytotoxicity against human 1A9PTX10 cells; type: functional, cell-based; conditions: 1A9/ptx-10
[4] = Induction of mitotic cell cycle arrest in potoroo PtK2 cells assessed as accumulation at S phase at 5 uM after 7 hrs by flow cytometry (Rvb= 15.5%); type: functional, Potorous tridactylus
[5] = Cytotoxicity against human 1A9PTX22 cells; type: functional, cell-based; conditions: 1A9/ptx-22
[6] = Induction of micronucleation in potoroo PtK2 cells at 2 uM treated for 7 hrs followed by compound washout measured after 16 hrs by flow cytometry; type: functional, Potorous tridactylus
[7] = Induction of mitotic cell cycle arrest in potoroo PtK2 cells assessed as accumulation of cells at G1/G0 phase at 5 uM treated for 7 hrs, washed followed by 16 hrs incubation by flow cytometry (Rvb= 59%); type: functional, Potorous tridactylus
[8] = Induction of mitotic cell cycle arrest in potoroo PtK2 cells assessed as accumulation of cells at G2+M phase at 2 uM treated for 7 hrs, washed followed by 48 hrs incubation by flow cytometry (Rvb= 22.3%); type: functional, Potorous tridactylus
Tubulin (Homo sapiens) = Tubulin (Homo sapiens) (UniProt P68371+Q9H4B7+P0DPH7+P68366+Q13509+Q71U36+P04350+Q3ZCM7+P07437+P68363+Q9BQE3+Q6PEY2+Q13885+Q9BVA1+Q9BUF5); assay: Binding affinity to tubulin in human A549 cells
[9] = Induction of mitotic cell cycle arrest in potoroo PtK2 cells assessed as accumulation at S phase at 5 uM treated for 7 hrs, washed followed by 16 hrs incubation by flow cytometry (Rvb= 16%); type: functional, Potorous tridactylus
[10] = Induction of mitotic cell cycle arrest in potoroo PtK2 cells assessed as accumulation of cells at SubG1 phase at 5 uM treated for 7 hrs, washed followed by 16 hrs incubation by flow cytometry (Rvb= 2%); type: functional, Potorous tridactylus
PtK2 [11] = assay: Induction of micronucleation in potoroo PtK2 cells at 2 uM treated for 7 hrs followed by compound washout measured after 16 hrs by flow cytometry; conditions: Potorous tridactylus
[12] = Induction of mitotic cell cycle arrest in potoroo PtK2 cells assessed as accumulation of cells at SubG1 phase at 5 uM treated for 7 hrs, washed followed by 48 hrs incubation by flow cytometry (Rvb= 1.1%); type: functional, Potorous tridactylus
[13] = Induction of mitotic cell cycle arrest in potoroo PtK2 cells assessed as accumulation at 100 nM after 24 hrs by flow cytometry (Rvb= 26.3%)
A2780 = assay: Induction of mitotic cell cycle arrest in human A2780 cells assessed as accumulation of cells at S phase at 100 nM after 24 hrs by flow cytometry (Rvb= 17.5%); type: functional
[14] = Induction of mitotic cell cycle arrest in potoroo PtK2 cells assessed as accumulation of cells at SubG1 phase at 2 uM after 7 hrs by flow cytometry (Rvb= 2.4%); type: functional, Potorous tridactylus
[15] = Binding affinity to microtubule
[16] = Induction of mitotic cell cycle arrest in potoroo PtK2 cells assessed as accumulation of cells at G2+M phase at 5 uM after 7 hrs by flow cytometry (Rvb= 22.1%); type: functional, Potorous tridactylus
[17] = Induction of mitotic cell cycle arrest in potoroo PtK2 cells assessed as accumulation of cells at G1/G0 phase at 5 uM treated for 7 hrs, washed followed by 48 hrs incubation by flow cytometry (Rvb= 65.8%); type: functional, Potorous tridactylus
A549 [18] = assay: Binding affinity to beta-tubulin in human A549 cells at 1 uM after 24 hrs by HPLC analysis; type: cell-based
In short: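 A549 monolayers exposed 24 h to 1 µM ligand or 0.1% DMSO. Tubulin purified from homogenate supernatant by one-step DEAE ion exchange (0.4 M KCl load, 0.8 M KCl elution) to 90% purity. Tryptic or chymotryptic digests analysed by HPLC-MRM with Q3 at m/z 249.0. Adduct fraction estimated from the areas of modified and unmodified peptide peaks.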

[19] = Induction of mitotic cell cycle arrest in potoroo PtK2 cells assessed as accumulation of cells at SubG1 phase at 100 nM after 24 hrs by flow cytometry (Rvb= 0.9%); type: functional, Potorous tridactylus
PtK2 [20] = assay: Induction of micronucleation in potoroo PtK2 cells at 5 uM treated for 7 hrs followed by compound washout measured after 16 hrs by flow cytometry; conditions: Potorous tridactylus
[21] = Induction of mitotic cell cycle arrest in potoroo PtK2 cells assessed as accumulation at S phase at 5 uM treated for 7 hrs, washed followed by 48 hrs incubation by flow cytometry (Rvb= 10.7%); type: functional, Potorous tridactylus
A549 [22] = assay: Cytotoxicity against human A549 cells; type: functional, cell-based
[23] = Displacement of [3H]paclitaxel from microtubule assessed as bound radioligand level at 20 uM treated before radioligand addition by competitive binding assay
[24] = Induction of micronucleation in potoroo PtK2 cells at 10 uM after 7 hrs by flow cytometry; type: functional, Potorous tridactylus
[25] = Induction of mitotic cell cycle arrest in potoroo PtK2 cells assessed as accumulation of cells at G2+M phase at 5 uM treated for 7 hrs, washed followed by 48 hrs incubation by flow cytometry (Rvb= 22.3%); type: functional, Potorous tridactylus
PtK2 [26] = assay: Induction of micronucleation in potoroo PtK2 cells at 5 uM treated for 7 hrs followed by compound washout measured after 48 hrs by flow cytometry; type: functional, cell-based; conditions: Potorous tridactylus
[27] = Induction of mitotic cell cycle arrest in potoroo PtK2 cells assessed as accumulation of cells at G1/G0 phase at 2 uM treated for 7 hrs, washed followed by 16 hrs incubation by flow cytometry (Rvb= 59%); type: functional, Potorous tridactylus
[28] = Induction of mitotic cell cycle arrest in potoroo PtK2 cells assessed as accumulation of cells at G1/G0 phase at 5 uM after 7 hrs by flow cytometry (Rvb= 60%); type: functional, Potorous tridactylus
[29] = Induction of mitotic cell cycle arrest in human A2780AD cells assessed as accumulation of cells at G1/G0 phase at 100 nM after 24 hrs by flow cytometry (Rvb= 59.2%); type: functional, A2780 ADR
PtK2 [30] = assay: Induction of microtubule bundle formation in potoroo PtK2 cells at 2 uM after 7 hrs by flow cytometry; type: cell-based; conditions: Potorous tridactylus
[31] = Cytotoxicity against human A2780-1A9 cells; type: functional, cell-based
A549 [32] = assay: Induction of mitotic cell cycle arrest in human A549 cells assessed as accumulation of cells at G2+M phase at 100 nM after 24 hrs by flow cytometry (Rvb= 19.6%); type: functional
[33] = Induction of mitotic cell cycle arrest in potoroo PtK2 cells assessed as accumulation of cells at G1/G0 phase at 2 uM after 7 hrs by flow cytometry (Rvb= 15.5%); type: functional, Potorous tridactylus

For CC1=C[C@H]2[C@@H](O)[C@H](C)[C@@H](O)[C@@H]2[C@H]2[C@@H]3C4=C5O[C@](C)(CC[C@@H](OC4=O)[C@H]5C)[C@@H]3C[C@@H]12 [CYCLOSTREPTIN], which Activity (A549 [1]) is on record?
The Activity was 15%.

What about the Activity [2] of the same compound?
The Activity was 48%.

What about the IC50 [3] of the same compound?
The IC50 was 240 nM.

What about the Activity [4] of the same compound?
Its Activity is 17.5%.

What about the IC50 [5] of the same compound?
Its IC50 is 58 nM.

What about the Activity [6] of the same compound?
The Activity was 70%.

And the Activity [7]?
The Activity was 18.5%.

What about the Activity [8] of the same compound?
Its Activity is 75%.

And the Activity (Tubulin (Homo sapiens))?
The Activity was “Active”.

What about the Activity [9] of the same compound?
The Activity was 12.6%.

What about the Activity [10] of the same compound?
Its Activity is 3.4%.

And the Activity (PtK2 [11])?
The Activity was 70%.

What about the Activity [12] of the same compound?
Its Activity is 5.4%.

And the Activity [13]?
Its Activity is 65%.

And the Activity (A2780)?
Its Activity is 10.6%.

What about the Activity [14] of the same compound?
The Activity was 2.6%.

What about the Kd [15] of the same compound?
Its Kd is 49 nM.

And the Activity [16]?
Its Activity is 35%.

What about the Activity [17] of the same compound?
Its Activity is 9.4%.

And the Activity (A549 [18])?
Its Activity is “Active”.

What about the Activity [19] of the same compound?
The Activity was 4.6%.

What about the Activity (PtK2 [20]) of the same compound?
The Activity was 70%.

And the Activity [21]?
Its Activity is 8.6%.

And the IC50 (A549 [22])?
The IC50 was 45.5 nM.

And the Activity [23]?
The Activity was 25%.

And the Activity [24]?
Its Activity is 4%.

What about the Activity [25] of the same compound?
Its Activity is 77.1%.

What about the Activity (PtK2 [26]) of the same compound?
The Activity was “Active”.

And the Activity [27]?
The Activity was 20.5%.

What about the Activity [28] of the same compound?
Its Activity is 45.2%.

And the Activity [29]?
The Activity was 6.6%.

What about the Activity (PtK2 [30]) of the same compound?
Its Activity is 4%.

And the IC50 [31]?
The IC50 was 44 nM.

And the Activity (A549 [32])?
The Activity was 72%.

What about the Activity [33] of the same compound?
Its Activity is 18%.
